Data on 6 compounds can be found in publication PMC11564562 (Scientific Reports, 2024).

SMILES strings stand for the structures.

Assay [1] concerns MCF-7 breast cancer cells. Nature of the assay: MTT cytotoxicity assay, MCF-7. The format is cell-based. The note with it: Homo sapiens, MCF7, 72 h, read-out: IC50 cytotoxicity against MCF-7 cells. The method in brief:
(§1)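 MTT assay: cells cultured at 37 °C in 5% CO2 with 10% FBS and penicillin/streptomycin, HeLa in DMEM and MCF-7 in RPMI 1640. Seeded at 5,000 cells/well and left to adhere 24 h, then exposed 72 h to 0.1, 1, 10 and 100 µM test compound, diluted from 10 mM DMSO stocks in medium. MTT (5 mg/mL) added for 3 h, formazan dissolved in DMSO, absorbance read. Blank-corrected % survival taken relative to untreated cells; IC50 calculated; mean ± SD, n = 3; doxorubicin as positive control.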
(Tetrazolium assays rely on reduction of a dye to a coloured formazan, in cell work by metabolically active cells.)

For assay [2], the system named is Hsp90 protein level in MCF-7 cells. Nature of the assay: Hsp90 protein level assay. The note with it: 10 µM, control (untreated) cells 5.54 ng/mL. The format is cell-based, human. In a few lines:
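Sandwich ELISA kit quantifying intracellular Hsp90 in MCF-7 cells against untreated cells. Standards and samples incubated 2 h at 37 °C, then biotinylated antibody 1 h at 37 °C, three washes, HRP-avidin 1 h at 37 °C, washes, TMB 15–30 min at 37 °C. Stop solution added and absorbance read at 450 nm. Experiment run in triplicate (n = 3); significance set at p < 0.05.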

Assay [3] concerns HeLa cells. The experiment in a line: MTT cytotoxicity assay, HeLa. The format is cell-based. Particulars: Homo sapiens, 72 h, read-out: IC50 cytotoxicity against HeLa cells. The method in brief:
as §1

By IC50 is commonly meant the concentration that gives 50% inhibition. For `C=CCNC1=C2C[C@@H](C)C[C@H](OC)[C@H](O)[C@@H](C)/C=C(\C)[C@H](OC(N)=O)[C@@H](OC)/C=C\C=C(/C)C(=O)NC(=CC1=O)C2=O` [17-AAG, Tanespimycin, reference compound], the IC50 in assay [1] amounted to 0.1 µM.

For `COc1ccc(-c2noc(N)c2C#N)c(OC)c1` [compound 1, 5-amino-(2,4-dimethoxyphenyl) isoxazole-4-carbonitrile], the “Hsp90 protein level after treatment” value in assay [2] is on record as 4.85 ng/mL. The IC50 in assay [3] worked out at 7.91 µM; in assay [1] it was 0.31 µM.

Turning to `COc1ccc(-c2noc(NC(=O)c3ccccc3)c2C#N)c(OC)c1` [compound 2, N-(4-cyano-3(2,4-dimethoxyphenyl)isoxazol-5-yl) benzamide], the IC50 was more than 100 µM in assay [3] and not below 100 µM in assay [1].

`COc1ccc(-c2noc(NC(=O)c3ccc(Cl)cc3)c2C#N)c(OC)c1` [compound 3, N-(4-cyano-3-(2,4-dimethoxyphenyl)isoxazol-5-yl)-4-chlorobenzamide]: the values for the IC50 in assay [3] and in assay [1] were 3.61 µM and 68.3 µM, respectively.

For the compound `COc1ccc(-c2noc(NC(=O)c3ccc(C(F)(F)F)cc3)c2C#N)c(OC)c1` [compound 4, N-(4-cyano-3-(2,4-dimethoxyphenyl)isoxazol-5-yl)-4-(trifluoromethyl)benzamide], the “Hsp90 protein level after treatment” value in assay [2] is given as 2.81 ng/mL. Further, the IC50 in assay [3] turned out to be 19.4 µM; in assay [1], 50.6 µM.

Turning to `COc1ccc(-c2noc(NC(=O)c3ccc(F)cc3)c2C#N)c(OC)c1` [compound 8, N-(4-cyano-3(2,4-dimethoxyphenyl)isoxazol-5-yl)-4-fluorobenzamide], the IC50 was 31.9 µM in assay [3] and 54.1 µM in assay [1].
